Measurements taken from PMC7993274 (Clinical and Translational Science, 2020).

Assays:
MRP3 = conditions: cited from earlier work
[1] = test system: CYP1A2, CYP2D6, and CYP3A; conditions: cited from earlier work
CYP3A4 = assay: 6‐beta‐hydroxycortisol/cortisol ratio; format: in vivo, human; conditions: participants receiving PF‐06826647
[2] = Treatment-emergent adverse events, MAD period and b.i.d. cohort; format: in vivo, human
In short: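 Double-blind, placebo-controlled study in healthy men and nonchildbearing women aged 18–55 y. The SAD period gave one fasted oral dose; the MAD period gave fed dosing q.d. for 10 days, plus a separate b.i.d. cohort. TEAEs, serious AEs and discontinuation AEs were monitored ≥28 days after the last dose. Vital signs, physical exam, 12-lead ECG, hematology, clinical chemistry and urinalysis were also recorded. Data summarized descriptively.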

OATP1B1 = conditions: cited from earlier work
Impact of food on PK = format: in vivo, human; parameters: Cmax adjusted geometric mean (90% CI) for fed vs. fasted / AUC24 adjusted geometric mean for fed vs. fasted (90% CI): unit not given beside the values; conditions: for increase in AUC24 with a meal / increase in Cmax with a meal: fed vs fasted
[3] = MAD Japanese cohort 400 mg q.d. (n = 5)
[4] = b.i.d. cohort 200 mg b.i.d. (n = 7)

Cn1cc(-c2cn3nccc3c(-c3cnn([C@]4(CC#N)C[C@@H](C#N)C4)c3)n2)cn1 [PF‐06826647]
inhibition of transporter protein MRP3 (MRP3): minimal inhibition | major human clearance pathway [1]: cytochrome P450 (CYP)‐mediated (via CYP1A2, CYP2D6, and CYP3A) metabolism | 6‐beta‐hydroxycortisol/cortisol ratio (CYP3A4): no clinically meaningful alteration | AEs ([2]; MAD 30 mg q.d. (n = 6)): 2 n | AEs leading to permanent discontinuation of study drug ([2]; MAD 30 mg q.d. (n = 6)): 0 n | AEs leading to study drug dose reduction or interruption ([2]; MAD 30 mg q.d. (n = 6)): 0 n | Participants with AE ([2]; MAD 30 mg q.d. (n = 6)): 2 (33.3) n (%) | Participants with TEAEs: Alanine aminotransferase increased ([2]; MAD 30 mg q.d. (n = 6)): 0 n (%) | Participants with TEAEs: Blood creatinine increased ([2]; MAD 30 mg q.d. (n = 6)): 0 n (%) | Participants with TEAEs: Constipation ([2]; MAD 30 mg q.d. (n = 6)): 1 (16.7) n (%) | Participants with TEAEs: Dysuria ([2]; MAD 30 mg q.d. (n = 6)): 0 n (%) | Participants with TEAEs: Gastrointestinal disorders (SOC) ([2]; MAD 30 mg q.d. (n = 6)): 2 (33.3) n (%) | Participants with TEAEs: Headache ([2]; MAD 30 mg q.d. (n = 6)): 0 n (%) | Participants with TEAEs: Investigations (SOC) ([2]; MAD 30 mg q.d. (n = 6)): 0 n (%) | Participants with TEAEs: Nausea ([2]; MAD 30 mg q.d. (n = 6)): 1 (16.7) n (%) | Participants with TEAEs: Nervous system disorders (SOC) ([2]; MAD 30 mg q.d. (n = 6)): 0 n (%) | Participants with TEAEs: Renal and urinary disorders (SOC) ([2]; MAD 30 mg q.d. (n = 6)): 0 n (%) | SAEs ([2]; MAD 30 mg q.d. (n = 6)): 0 n | Severe AEs ([2]; MAD 30 mg q.d. (n = 6)): 0 n | AEs ([2]; MAD 100 mg q.d. (n = 6)): 1 n | AEs leading to permanent discontinuation of study drug ([2]; MAD 100 mg q.d. (n = 6)): 0 n | AEs leading to study drug dose reduction or interruption ([2]; MAD 100 mg q.d. (n = 6)): 0 n | Participants with AE ([2]; MAD 100 mg q.d. (n = 6)): 1 (16.7) n (%) | Participants with TEAEs: Alanine aminotransferase increased ([2]; MAD 100 mg q.d. (n = 6)): 0 n (%) | Participants with TEAEs: Blood creatinine increased ([2]; MAD 100 mg q.d. (n = 6)): 1 (16.7) n (%) | Participants with TEAEs: Constipation ([2]; MAD 100 mg q.d. (n = 6)): 0 n (%) | Participants with TEAEs: Dysuria ([2]; MAD 100 mg q.d. (n = 6)): 0 n (%) | Participants with TEAEs: Gastrointestinal disorders (SOC) ([2]; MAD 100 mg q.d. (n = 6)): 0 n (%) | Participants with TEAEs: Headache ([2]; MAD 100 mg q.d. (n = 6)): 0 n (%) | Participants with TEAEs: Investigations (SOC) ([2]; MAD 100 mg q.d. (n = 6)): 1 (16.7) n (%) | Participants with TEAEs: Nausea ([2]; MAD 100 mg q.d. (n = 6)): 0 n (%) | Participants with TEAEs: Nervous system disorders (SOC) ([2]; MAD 100 mg q.d. (n = 6)): 0 n (%) | Participants with TEAEs: Renal and urinary disorders (SOC) ([2]; MAD 100 mg q.d. (n = 6)): 0 n (%) | SAEs ([2]; MAD 100 mg q.d. (n = 6)): 0 n | Severe AEs ([2]; MAD 100 mg q.d. (n = 6)): 0 n | AEs ([2]; MAD 400 mg q.d. (n = 6)): 1 n | AEs leading to permanent discontinuation of study drug ([2]; MAD 400 mg q.d. (n = 6)): 0 n | AEs leading to study drug dose reduction or interruption ([2]; MAD 400 mg q.d. (n = 6)): 0 n | Participants with AE ([2]; MAD 400 mg q.d. (n = 6)): 1 (16.7) n (%) | Participants with TEAEs: Alanine aminotransferase increased ([2]; MAD 400 mg q.d. (n = 6)): 0 n (%) | Participants with TEAEs: Blood creatinine increased ([2]; MAD 400 mg q.d. (n = 6)): 1 (16.7) n (%) | Participants with TEAEs: Constipation ([2]; MAD 400 mg q.d. (n = 6)): 0 n (%) | Participants with TEAEs: Dysuria ([2]; MAD 400 mg q.d. (n = 6)): 0 n (%) | Participants with TEAEs: Gastrointestinal disorders (SOC) ([2]; MAD 400 mg q.d. (n = 6)): 0 n (%) | Participants with TEAEs: Headache ([2]; MAD 400 mg q.d. (n = 6)): 0 n (%) | Participants with TEAEs: Investigations (SOC) ([2]; MAD 400 mg q.d. (n = 6)): 1 (16.7) n (%) | Participants with TEAEs: Nausea ([2]; MAD 400 mg q.d. (n = 6)): 0 n (%) | Participants with TEAEs: Nervous system disorders (SOC) ([2]; MAD 400 mg q.d. (n = 6)): 0 n (%) | Participants with TEAEs: Renal and urinary disorders (SOC) ([2]; MAD 400 mg q.d. (n = 6)): 0 n (%) | SAEs ([2]; MAD 400 mg q.d. (n = 6)): 0 n | Severe AEs ([2]; MAD 400 mg q.d. (n = 6)): 0 n | AEs ([2]; MAD 1,200 mg q.d. (n = 5)): 1 n | AEs leading to permanent discontinuation of study drug ([2]; MAD 1,200 mg q.d. (n = 5)): 0 n | AEs leading to study drug dose reduction or interruption ([2]; MAD 1,200 mg q.d. (n = 5)): 0 n | Participants with AE ([2]; MAD 1,200 mg q.d. (n = 5)): 1 (20.0) n (%) | Participants with TEAEs: Alanine aminotransferase increased ([2]; MAD 1,200 mg q.d. (n = 5)): 0 n (%) | Participants with TEAEs: Blood creatinine increased ([2]; MAD 1,200 mg q.d. (n = 5)): 1 (20.0) n (%) | Participants with TEAEs: Constipation ([2]; MAD 1,200 mg q.d. (n = 5)): 0 n (%) | Participants with TEAEs: Dysuria ([2]; MAD 1,200 mg q.d. (n = 5)): 0 n (%) | Participants with TEAEs: Headache ([2]; MAD 1,200 mg q.d. (n = 5)): 0 n (%) | Participants with TEAEs: Investigations (SOC) ([2]; MAD 1,200 mg q.d. (n = 5)): 1 (20.0) n (%) | Participants with TEAEs: Nausea ([2]; MAD 1,200 mg q.d. (n = 5)): 0 n (%) | Participants with TEAEs: Nervous system disorders (SOC) ([2]; MAD 1,200 mg q.d. (n = 5)): 0 n (%) | Participants with TEAEs: Renal and urinary disorders (SOC) ([2]; MAD 1,200 mg q.d. (n = 5)): 0 n (%) | SAEs ([2]; MAD 1,200 mg q.d. (n = 5)): 0 n | Severe AEs ([2]; MAD 1,200 mg q.d. (n = 5)): 0 n | AEs [2, 3]: 2 n | AEs leading to permanent discontinuation of study drug [2, 3]: 0 n | AEs leading to study drug dose reduction or interruption [2, 3]: 0 n | Participants with AE [2, 3]: 1 (20.0) n (%) | Participants with TEAEs: Alanine aminotransferase increased [2, 3]: 1 (20.0) n (%) | Participants with TEAEs: Blood creatinine increased [2, 3]: 0 n (%) | Participants with TEAEs: Constipation [2, 3]: 0 n (%) | Participants with TEAEs: Dysuria [2, 3]: 0 n (%) | Participants with TEAEs: Gastrointestinal disorders (SOC) [2, 3]: 0 n (%) | Participants with TEAEs: Headache [2, 3]: 1 (20.0) n (%) | Participants with TEAEs: Investigations (SOC) [2, 3]: 1 (20.0) n (%) | Participants with TEAEs: Nausea [2, 3]: 0 n (%) | Participants with TEAEs: Nervous system disorders (SOC) [2, 3]: 1 (20.0) n (%) | Participants with TEAEs: Renal and urinary disorders (SOC) [2, 3]: 0 n (%) | SAEs [2, 3]: 0 n | Severe AEs [2, 3]: 0 n | AEs [2, 4]: 3 n | AEs leading to permanent discontinuation of study drug [2, 4]: 0 n | AEs leading to study drug dose reduction or interruption [2, 4]: 0 n | Participants with AE [2, 4]: 3 (42.9) n (%) | Participants with TEAEs: Alanine aminotransferase increased [2, 4]: 0 n (%) | Participants with TEAEs: Blood creatinine increased [2, 4]: 3 (42.9) n (%) | Participants with TEAEs: Constipation [2, 4]: 0 n (%) | Participants with TEAEs: Dysuria [2, 4]: 0 n (%) | Participants with TEAEs: Gastrointestinal disorders (SOC) [2, 4]: 0 n (%) | Participants with TEAEs: Headache [2, 4]: 0 n (%) | Participants with TEAEs: Investigations (SOC) [2, 4]: 3 (42.9) n (%) | Participants with TEAEs: Nausea [2, 4]: 0 n (%) | Participants with TEAEs: Nervous system disorders (SOC) [2, 4]: 0 n (%) | Participants with TEAEs: Renal and urinary disorders (SOC) [2, 4]: 0 n (%) | SAEs [2, 4]: 0 n | Severe AEs [2, 4]: 0 n | inhibition of transporter protein OATP1B1 (OATP1B1): minimal inhibition | AUC24 adjusted geometric mean for fed vs. fasted (90% CI) (Impact of food on PK; 30 mg): 122.0 (78.7–189.2) | Cmax adjusted geometric mean (90% CI) for fed vs. fasted (Impact of food on PK; 30 mg): 107.2 (74.2–154.8) | increase in AUC24 with a meal (Impact of food on PK; 30 mg): 22% | increase in Cmax with a meal (Impact of food on PK; 30 mg): 7% | AUC24 adjusted geometric mean for fed vs. fasted (90% CI) (Impact of food on PK; 100 mg): 155.7 (99.1–244.6) | Cmax adjusted geometric mean (90% CI) for fed vs. fasted (Impact of food on PK; 100 mg): 160.2 (109.7–234.0) | increase in AUC24 with a meal (Impact of food on PK; 100 mg): 56% | increase in Cmax with a meal (Impact of food on PK; 100 mg): 60% | AUC24 adjusted geometric mean for fed vs. fasted (90% CI) (Impact of food on PK; 400 mg): 175.6 (113.3–272.3) | Cmax adjusted geometric mean (90% CI) for fed vs. fasted (Impact of food on PK; 400 mg): 144.8 (100.2–209.1) | increase in AUC24 with a meal (Impact of food on PK; 400 mg): 76% | increase in Cmax with a meal (Impact of food on PK; 400 mg): 45% | median Tmax with food (Impact of food on PK; fed, day 1 MAD, doses of 30–400 mg): 3.0 to 4.0 h
